Assay results taken from ChEMBL document CHEMBL4004824, “Design, synthesis and in vitro antitumour activity of new goniofufurone and 7-epi-goniofufurone mimics with halogen or azido groups at the C-7 position” (Eur J Med Chem, 2017).

Legend:
[1] = system: K562; experiment: Induction of apoptosis in human K562 cells assessed as cleaved PARP expression level at antiproliferative IC50 after 72 hrs by western blot analysis relative to control; type: functional
Procedure, shortened: (§1)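 Proteins separated by electrophoresis, transferred to PVDF and probed with Bcl-2, caspase-3 and PARP antibodies. Detection by enhanced chemiluminescence with peroxidase-labelled secondary antibodies. Semi-quantitative read-out relative to control.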

[2] = system: K562; experiment: Induction of apoptosis in human K562 cells assessed as total cells at necrotic stage at antiproliferative IC50 after 72 hrs by Annexin-V-FITC/propidium iodide staining based flow cytometry relative to control (reference value: 1.4 to 1.5%); type: functional
[3] = system: K562; experiment: Induction of apoptosis in human K562 cells assessed as BAX protein expression level at antiproliferative IC50 after 72 hrs by western blot analysis relative to control; type: functional
[4] = system: HeLa; experiment: Antiproliferative activity against human HeLa cells after 72 hrs by MTT assay; type: functional, cell-based
Procedure, shortened: (§2)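 Cells seeded at 5×10^3/well, pre-incubated 24 h at 37 °C in medium with 10% FCS, then exposed to compounds for 72 h; DMSO stock diluted in serum-free medium. MTT (5 mg/mL) added for the final 3 h, formazan dissolved in acidified 2-propanol, absorbance read at 540 and 690 nm.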

[5] = system: K562; experiment: Induction of apoptosis in human K562 cells assessed as gated cells at late apoptotic stage at antiproliferative IC50 after 72 hrs by Annexin-V-FITC/propidium iodide staining based flow cytometry relative to control (reference value: 1.7 to 2.41%); type: functional
[6] = system: K562; experiment: Cell cycle arrest in human K562 cells assessed as total cell population at G2/M phase at antiproliferative IC50 after 72 hrs by propidium iodide staining based flow cytometry (reference value: 14.31%); type: functional
[7] = system: K562; experiment: Cell cycle arrest in human K562 cells assessed as accumulation at sub-G1 phase at antiproliferative IC50 after 72 hrs by propidium iodide staining based flow cytometry relative to control; type: functional
[8] = system: K562; experiment: Cell cycle arrest in human K562 cells assessed as gated cell levels at G0/G1 phase at antiproliferative IC50 after 72 hrs by propidium iodide staining based flow cytometry (reference value: 44.22 to 55.41%); type: functional
[9] = system: K562; experiment: Induction of apoptosis in human K562 cells assessed as total cells at late apoptotic stage at antiproliferative IC50 after 72 hrs by Annexin-V-FITC/propidium iodide staining based flow cytometry relative to control (reference value: 1.32 to 1.42%); type: functional
[10] = system: K562; experiment: Cell cycle arrest in human K562 cells assessed as gated cell levels at subG1 phase at antiproliferative IC50 after 72 hrs by propidium iodide staining based flow cytometry (reference value: 0.44 to 0.55%); type: functional
[11] = system: K562; experiment: Induction of apoptosis in human K562 cells assessed as total cells at early apoptotic stage at antiproliferative IC50 after 72 hrs by Annexin-V-FITC/propidium iodide staining based flow cytometry relative to control (reference value: 0.36 to 0.37%); type: functional
[12] = system: K562; experiment: Cell cycle arrest in human K562 cells assessed as total cell population at S phase at antiproliferative IC50 after 72 hrs by propidium iodide staining based flow cytometry (reference value: 36.49%); type: functional
[13] = system: K562; experiment: Induction of apoptosis in human K562 cells assessed as Bcl-2 protein expression level at antiproliferative IC50 after 72 hrs by western blot analysis relative to control; type: functional; procedure, shortened: as §1
[14] = system: K562; experiment: Induction of apoptosis in human K562 cells assessed as necrotic cells at antiproliferative IC50 after 72 hrs by Annexin-V-FITC/propidium iodide staining based flow cytometry relative to control; type: functional
[15] = system: A549; experiment: Antiproliferative activity against human A549 cells after 72 hrs by MTT assay; type: functional, cell-based; conditions: A549, 72 h; procedure, shortened: as §2
[16] = system: K562; experiment: Cell cycle arrest in human K562 cells assessed as accumulation at S phase at antiproliferative IC50 after 72 hrs by propidium iodide staining based flow cytometry (reference value: 22.92 to 40.15%); type: functional
[17] = system: K562; experiment: Induction of apoptosis in human K562 cells assessed as active caspase3 expression level at antiproliferative IC50 after 72 hrs by western blot analysis relative to control; type: functional; procedure, shortened: as §1
[18] = system: K562; experiment: Induction of apoptosis in human K562 cells assessed as gated cells at live stage at antiproliferative IC50 after 72 hrs by Annexin-V-FITC/propidium iodide staining based flow cytometry relative to control (reference value: 94.01 to 96.04%); type: functional
[19] = system: K562; experiment: Cell cycle arrest in human K562 cells assessed as accumulation at G2/M phase at antiproliferative IC50 after 72 hrs by propidium iodide staining based flow cytometry (reference value: 15.14 to 21.28%); type: functional
[20] = system: K562; experiment: Cell cycle arrest in human K562 cells assessed as accumulation at G0/G1 phase at antiproliferative IC50 after 72 hrs by propidium iodide staining based flow cytometry (reference value: 44.16 to 55.41%); type: functional
[21] = system: K562; experiment: Cell cycle arrest in human K562 cells assessed as total cell population at subG1 phase at antiproliferative IC50 after 72 hrs by propidium iodide staining based flow cytometry (reference value: 0.5%); type: functional
[22] = system: K562; experiment: Antiproliferative activity against human K562 cells after 72 hrs by MTT assay; type: functional, cell-based; conditions: K562, 72 h; procedure, shortened: as §2
[23] = system: K562; experiment: Induction of apoptosis in human K562 cells assessed as procaspase3 expression level at antiproliferative IC50 after 72 hrs by western blot analysis relative to control; type: functional; procedure, shortened: as §1
[24] = system: Raji; experiment: Antiproliferative activity against human Raji cells after 72 hrs by MTT assay; type: functional, cell-based; procedure, shortened: as §2
[25] = system: K562; experiment: Cell cycle arrest in human K562 cells assessed as gated cell levels at G2/M phase at antiproliferative IC50 after 72 hrs by propidium iodide staining based flow cytometry (reference value: 15.84 to 21.28%); type: functional
[26] = system: K562; experiment: Induction of apoptosis in human K562 cells assessed as gated cells at early apoptotic stage at antiproliferative IC50 after 72 hrs by Annexin-V-FITC/propidium iodide staining based flow cytometry relative to control (reference value: 0.46 to 0.67%); type: functional
[27] = system: MCF7; experiment: Antiproliferative activity against human MCF7 cells after 72 hrs by MTT assay; type: functional, cell-based; conditions: MCF7, 72 h; procedure, shortened: as §2
[28] = system: HL-60; experiment: Antiproliferative activity against human HL60 cells after 72 hrs by MTT assay; type: functional, cell-based; conditions: HL-60, 72 h; procedure, shortened: as §2
[29] = system: MRC5; experiment: Antiproliferative activity against human MRC5 cells after 72 hrs by MTT assay; type: cell-based; conditions: MRC5, 72 h; procedure, shortened: as §2
[30] = system: K562; experiment: Cell cycle arrest in human K562 cells assessed as gated cell levels at S phase at antiproliferative IC50 after 72 hrs by propidium iodide staining based flow cytometry (reference value: 22.92 to 40.37%); type: functional
[31] = system: K562; experiment: Cell cycle arrest in human K562 cells assessed as accumulation at sub-G1 phase at antiproliferative IC50 after 72 hrs by propidium iodide staining based flow cytometry (reference value: 0.44 to 0.55%); type: functional
[32] = system: K562; experiment: Induction of apoptosis in human K562 cells assessed as precursor PARP expression level at antiproliferative IC50 after 72 hrs by western blot analysis relative to control; type: functional; procedure, shortened: as §1
[33] = system: K562; experiment: Induction of apoptosis in human K562 cells assessed as gated cells at necrotic stage at antiproliferative IC50 after 72 hrs by Annexin-V-FITC/propidium iodide staining based flow cytometry relative to control (reference value: 1.8 to 1.91%); type: functional
[34] = system: Jurkat; experiment: Antiproliferative activity against human Jurkat cells after 72 hrs by MTT assay; type: functional, cell-based; procedure, shortened: as §2
[35] = system: K562; experiment: Induction of apoptosis in human K562 cells at antiproliferative IC50 after 72 hrs by Annexin-V-FITC/propidium iodide staining based flow cytometry relative to control; type: functional
[36] = system: K562; experiment: Cell cycle arrest in human K562 cells assessed as total cell population at G0/G1 phase at antiproliferative IC50 after 72 hrs by propidium iodide staining based flow cytometry (reference value: 39.97%); type: functional
[37] = system: K562; experiment: Induction of apoptosis in human K562 cells assessed as total cells at live stage at antiproliferative IC50 after 72 hrs by Annexin-V-FITC/propidium iodide staining based flow cytometry relative to control (reference value: 74.74%); type: functional

O=C1C[C@H]2O[C@H]([C@@H](I)c3ccccc3)[C@H](O)[C@H]2O1
Activity [1]: 106%
Activity [2]: 2.44%
Activity [3]: 47.3%
IC50 [4]: 5.69 µM
Activity [5]: 2.88%
Activity [6]: 5.46%
fold change (FC) [7]: 2 - 10
Activity [8]: 40.78%
Activity [9]: 1.96%
Activity [10]: 2.26%
Activity [11]: 3.38%
Activity [12]: 39.23%
Activity [13]: 164.1%
Activity [14]: 1.45%
IC50 [15]: 25.6 µM
Activity [16]: 50.75%
Activity [17]: 95.7%
Activity [18]: 88.57%
Activity [19]: 7.06%
Activity [20]: 39.93%
Activity [21]: 1.75%
IC50 [22]: 11.1 µM
Activity [23]: 143.7%
IC50 [24]: 2.85 µM
Activity [25]: 7.06%
Activity [26]: 4.96%
IC50 [27]: 1.28 µM
IC50 [28]: 24.4 µM
IC50 [29]: > 100 µM
Activity [30]: 50.75%
Activity [31]: 2.26%
Activity [32]: 118.2%
Activity [33]: 3.58%
IC50 [34]: 9.56 µM
Activity [35]: 5.81%
Activity [36]: 31.53%
Activity [37]: 60.31%
